Experimental data from ChEMBL document CHEMBL4715714, “Design, synthesis and biological evaluation of thiosemicarbazones, hydrazinobenzothiazoles and arylhydrazones as anticancer agents with a potential to overcome multidrug resistance” (Eur J Med Chem, 2016).
Calls of active or inactive are those of the source. The rule behind the calls is not given here.

Tests used:
MES-SA [1] = experiment: Cytotoxicity against human MES-SA cells assessed as inhibition of cell proliferation incubated for 72 hrs by MTT assay; assay type: functional, cell-based
Procedure, shortened: (§1)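 Cells were seeded (10000/well for A2780, 5000/well for MES-SA/Dx5 and KB-3-1/V1) and left to attach 12 h, then exposed to compound for 72 h. Medium was removed, and MTT (0.83 mg/mL) was added for 1 h at 37 °C. Cells were lysed in DMSO and absorbance read at 540 nm. Signal was corrected for unstained lysate background, normalized to untreated cells, and IC50 taken from a sigmoidal dose-response fit.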

MES-SA/Dx5 [2] = experiment: Cytotoxicity against human MES-SA/DX5 cells assessed as inhibition of cell proliferation incubated for 72 hrs by MTT assay; assay type: functional, cell-based; conditions: MES-SA/Dx5, 72 h; procedure, shortened: as §1
MES-SA [3] = experiment: Cytotoxicity against human MES-SA cells transfected with mCherry fluorescent protein assessed as inhibition of cell proliferation incubated for 72 hrs by fluorescent assay; assay type: functional, cell-based; conditions: Homo sapiens, MES-SA, 72 h
Procedure, shortened: (§2)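 MES-SA and MES-SA/Dx5 cells were made to stably express mCherry by lentiviral transduction. Cells were seeded at 5000 (96-well) or 2500 (384-well) per well, allowed to attach 24 h, then treated with compound dilutions for 72 h. Viability was read as fluorescence, excitation 585 nm, emission 610 nm.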

MES-SA/Dx5 [4] = experiment: Cytotoxicity against human MES-SA/DX5 cells transfected with mCherry fluorescent protein assessed as inhibition of cell proliferation incubated for 72 hrs by fluorescent assay; assay type: functional, cell-based; conditions: Homo sapiens, MES-SA/Dx5, 72 h; procedure, shortened: as §2
KB 3-1 = experiment: Cytotoxicity against human KB-3-1 cells assessed as inhibition of cell proliferation incubated for 72 hrs by MTT assay; assay type: functional, cell-based; conditions: KB 3-1, 72 h; procedure, shortened: as §1
KB-V1 = experiment: Cytotoxicity against human KB-V1 cells assessed as inhibition of cell proliferation incubated for 72 hrs by MTT assay; assay type: functional, cell-based; conditions: KB-V1, 72 h; procedure, shortened: as §1
A2780 = experiment: Cytotoxicity against human A2780 cells assessed as inhibition of cell proliferation incubated for 72 hrs by MTT assay; assay type: functional, cell-based; conditions: A2780, 72 h; procedure, shortened: as §1
[5] = Cytotoxicity against human A2780adr cells assessed as inhibition of cell proliferation incubated for 72 hrs by MTT assay; assay type: functional, cell-based; conditions: A2780 ADR; procedure, shortened: as §1
MES-SA/Dx5 [6] = experiment: Cytotoxicity against human MES-SA/DX5 cells incubated for 72 hrs in presence of efflux pump inhibitor, Tariquidar by MTT assay; assay type: functional, cell-based
Procedure, shortened: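 Run as the 72 h MTT viability readout (12 h attachment, MTT 0.83 mg/mL for 1 h, DMSO lysis, A540), with the P-gp inhibitor Tariquidar at 1 µM co-present. IC50 came from sigmoidal fits of 2 to 4 independent experiments.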

[7] = Selectivity ratio of IC50 for human MES-SA cells to IC50 for human MES-SA/DX5 cells incubated for 72 hrs by MTT assay; assay type: functional
Procedure, shortened: (§3)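 The selectivity ratio is the IC50 in P-gp-negative parental cells divided by the IC50 in the P-gp-positive resistant partner.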

[8] = Selectivity ratio of IC50 for human MES-SA cells transfected with mCherry to IC50 for human MES-SA/DX5 cells transfected with mCherry incubated for 72 hrs by fluorescent assay; assay type: functional
MES-SA/Dx5 [9] = experiment: Cytotoxicity against human MES-SA/DX5 cells transfected with mCherry fluorescent protein incubated for 72 hrs in presence of efflux pump inhibitor, Tariquidar by fluorescence assay; assay type: functional, cell-based
Procedure, shortened: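 The mCherry-expressing cells (lentiviral) were seeded at 5000 or 2500 per well, attached for 24 h, and exposed 72 h to compounds with Tariquidar coadministered. Live-cell signal was fluorescence at 585 nm excitation and 610 nm emission.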

MES-SA/Dx5 [10] = experiment: Reduction in P-gp expression in human MES-SA/DX5 cells at IC20 concentration incubated for 5 days by calcein-AM staining based flow cytometric analysis; assay type: functional, cell-based; conditions: time 5.0 day
Procedure, shortened: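 MES-SA/Dx5 cells were grown 5 days with compound at IC20 values calculated from viability assays, then recovered in drug-free medium refreshed every fifth day. At 80% confluency, cells were stained with Calcein AM with or without verapamil, with TO-PRO-3 excluding dead cells, and analysed by flow cytometry for the P-gp-negative fraction.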

HFF = experiment: Cytotoxicity against human HFF cells by MTT assay
[11] = Selectivity ratio of IC50 for human A2780 cells to IC50 for human A2780adr cells incubated for 72 hrs by MTT assay; assay type: functional; procedure, shortened: as §3
A2780 ADR = experiment: Cytotoxicity against human A2780adr cells assessed as inhibition of cell proliferation incubated for 72 hrs in presence of efflux pump inhibitor, Tariquidar by MTT assay; assay type: functional, cell-based

Compound	IC50 (MES-SA [1]; read-out: IC50) [nM]	IC50 (MES-SA [1]; read-out: pIC50 (converted)) [nM]	IC50 (MES-SA/Dx5 [2]; read-out: IC50) [nM]	IC50 (MES-SA/Dx5 [2]; read-out: pIC50 (converted)) [nM]	IC50 (MES-SA [3]; read-out: IC50) [nM]	IC50 (MES-SA/Dx5 [4]; read-out: IC50) [nM]	IC50 (KB 3-1; read-out: IC50) [nM]	IC50 (KB 3-1; read-out: pIC50 (converted)) [nM]	IC50 (KB-V1; read-out: IC50) [nM]	IC50 (KB-V1; read-out: pIC50 (converted)) [nM]	IC50 (A2780; read-out: IC50) [nM]	IC50 (A2780; read-out: pIC50 (converted)) [nM]	IC50 ([5]; read-out: IC50) [nM]	IC50 ([5]; read-out: pIC50 (converted)) [nM]	Activity (MES-SA/Dx5 [6])	Ratio IC50 [7]	Ratio IC50 [8]	Activity (HFF)	IC50 (MES-SA [3]; read-out: pIC50 (converted)) [nM]	IC50 (MES-SA/Dx5 [4]; read-out: pIC50 (converted)) [nM]	other results
COc1ccc(NC(=S)N/N=C2\C(=O)Nc3ccc(OC(F)(F)F)cc32)cc1	6140	5750	2780	2570	8140	2520	6560	6170	3920	3890	3390	3240	3770	3550	inactive	2.31	3.29	–	–	–	Activity (MES-SA/Dx5 [9]): inactive
Cc1ccc(NC(=S)N/N=C2\C(=O)Nc3ccccc32)cc1	5330	5130	3270	3310	11300	3270	4440	4170	4000	3980	9700	9550	8750	8910	Active	1.87	3.1	Toxic	–	–	inhibition (MES-SA/Dx5 [10]): Active; Activity (MES-SA/Dx5 [9]): inactive
Cc1ccc(NC(=S)N/N=C/c2ccccn2)cc1	396	363	76	72.4	790	770	740	724	920	891	48	47.9	64	63.1	Active	4.55	–	Non-Toxic	759	562	–
CCc1ccc(/C=N/Nc2cc(OC)ncn2)nc1	1550	–	1110	–	2330	2110	1230	1230	1570	1550	1300	1290	630	617	Active	1.41	–	–	–	–	Ratio IC50 [11]: 2.03; Activity (A2780 ADR): Active
C/C(=N\Nc1nc2ccccc2s1)c1ccccn1	200	219	14	12.3	250	100	340	372	280	295	94	89.1	31	30.2	Active	17.58	–	Non-Toxic	240	83.2	–
COc1ccc(NC(=S)N/N=C(\C)c2ccccn2)cc1	340	339	14.2	14.1	250	64	950	692	1750	1050	46	45.7	31	28.2	Active	22.59	4.54	–	229	57.5	Activity (MES-SA/Dx5 [9]): Active
COc1cc(N/N=C(\C)c2ccccn2)ncn1	260	–	95	–	260	220	360	355	490	490	140	132	27	25.7	Active	2.62	–	Non-Toxic	339	234	Ratio IC50 [11]: 4.33; Activity (A2780 ADR): Active
Cc1ccc(NC(=S)N/N=C/c2ccccc2O)cc1	3970	–	5360	–	1440	1870	3360	3310	3690	3470	5150	5010	6010	6030	–	–	–	Toxic	–	–	–
C/C(=N\Nc1nc2ccccc2s1)c1ccccc1O	12500	12300	5520	5250	21600	11600	14300	13800	12100	11500	8740	8320	–	9770	Active	1.91	1.9	Toxic	21400	8910	Activity (MES-SA/Dx5 [9]): Active
COc1ccc(NC(=S)NNC2=c3ccccc3=NC2=O)cc1	–	–	–	–	–	–	–	–	–	–	–	–	–	–	–	–	–	Toxic	–	–	–
